Tests used:
[1] = system: Human immunodeficiency virus 1; test: Antiviral activity against wild-type HIV-1 3B infected in human MT4 cells assessed as inhibition of viral replication after 5 days by MTT assay; format: functional, organism-based; details: Human immunodeficiency virus 1, 3B, MT4, 120 h
[2] = system: Human immunodeficiency virus 1; test: Antiviral activity against HIV-1 RES056 harboring reverse transcriptase K103N/Y181C double mutant infected in human MT4 cells assessed as inhibition of viral replication after 5 days by MTT assay; format: functional, organism-based; details: Human immunodeficiency virus 1, RES056, MT4, 120 h
MT4 = test: Cytotoxicity against human MT4 cells assessed as decrease in cell viability after 5 days by MTT assay; format: cell-based; details: mt4, 120 h
Method in brief: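 Mock-infected MT-4 cells, exponentially growing, seeded with compound in culture medium without virus; run in parallel with the antiviral assay. Viability read spectrophotometrically by MTT reduction five days later.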

[3] = Selectivity index, ratio of CC50 for human MT4 cells to EC50 for wild-type HIV1 3B; format: toxicity; details: read-out: Ratio CC50/EC50
Method in brief: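 Wild-type HIV-1 IIIB at 100–300 CCID50 added to MT-4 cells with compound, with mock-infected wells in parallel. MTT viability was read at day 5. […] SI = CC50/EC50.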

[4] = Selectivity index, ratio of CC50 for human MT4 cells to EC50 for HIV-1 RES056 harboring reverse transcriptase K103N/Y181C double mutant infected in human MT4 cells; format: toxicity, cell-based; details: read-out: Ratio CC50/EC50
Method in brief: (§1)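 SI is CC₅₀ divided by EC₅₀, both by MTT after 5 days in MT-4 cells. CC₅₀ comes from mock-infected cultures run in parallel and is the concentration reducing their viability by 50%. EC₅₀ comes from cultures infected with the given mutant strain at 100–300 CCID₅₀.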

[5] = system: Human immunodeficiency virus 1; test: Antiviral activity against HIV1 harboring reverse transcriptase L100I mutant infected in human MT4 cells assessed as inhibition of viral replication after 5 days by MTT assay; format: functional, organism-based; details: Human immunodeficiency virus 1, MT4, 120 h
[6] = system: Human immunodeficiency virus 1; test: Antiviral activity against HIV1 harboring reverse transcriptase K103N mutant infected in human MT4 cells assessed as inhibition of viral replication after 5 days by MTT assay; format: functional, organism-based; details: Human immunodeficiency virus 1, MT4, 120 h
[7] = system: Human immunodeficiency virus 1; test: Antiviral activity against HIV1 harboring reverse transcriptase E138K mutant infected in human MT4 cells assessed as inhibition of viral replication after 5 days by MTT assay; format: functional, organism-based; details: Human immunodeficiency virus 1, MT4, 120 h
[8] = system: Human immunodeficiency virus 1; test: Antiviral activity against HIV1 harboring reverse transcriptase Y181C mutant infected in human MT4 cells assessed as inhibition of viral replication after 5 days by MTT assay; format: functional, organism-based; details: Human immunodeficiency virus 1, MT4, 120 h
[9] = system: Human immunodeficiency virus 1; test: Antiviral activity against HIV1 harboring reverse transcriptase Y188L mutant infected in human MT4 cells assessed as inhibition of viral replication after 5 days by MTT assay; format: functional, organism-based; details: Human immunodeficiency virus 1, MT4, 120 h
Method in brief: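 MT-4 cells in exponential growth, resuspended into wells holding HIV-1 stock (IIIB, RES056 K103N/Y181C, F227L/V106A, L100I, K103N, E138K, Y181C or Y188L) at 100–300 CCID₅₀, or into mock-infected wells. Viability read by MTT reduction to formazan, measured spectrophotometrically 5 days post-infection. EC₅₀ is the concentration giving 50% protection against virus-induced cytotoxicity.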

[10] = system: Human immunodeficiency virus 1; test: Antiviral activity against HIV1 harboring reverse transcriptase F227L/V106A double mutant infected in human MT4 cells assessed as inhibition of viral replication after 5 days by MTT assay; format: functional, organism-based; details: Human immunodeficiency virus 1, MT4, 120 h
[11] = system: Human immunodeficiency virus 1; test: Resistance factor, ratio of EC50 for HIV1 harboring reverse transcriptase L100I mutant to EC50 for wild-type HIV-1 3B; format: functional
Method in brief: (§2)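 Resistance fold is EC₅₀ against the mutant strain divided by EC₅₀ against WT IIIB. Both EC₅₀ values come from the 5-day MTT protection assay in MT-4 cells infected with 100–300 CCID₅₀ of virus.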

[12] = system: Human immunodeficiency virus 1; test: Resistance factor, ratio of EC50 for HIV1 harboring reverse transcriptase K103N mutant to EC50 for wild-type HIV-1 3B; format: functional; method in brief: as §2
[13] = system: Human immunodeficiency virus 1; test: Resistance factor, ratio of EC50 for HIV1 harboring reverse transcriptase E138K mutant to EC50 for wild-type HIV-1 3B; format: functional; method in brief: as §2
[14] = system: Human immunodeficiency virus 1; test: Resistance factor, ratio of EC50 for HIV1 harboring reverse transcriptase Y181C mutant to EC50 for wild-type HIV-1 3B; format: functional; method in brief: as §2
[15] = system: Human immunodeficiency virus 1; test: Resistance factor, ratio of EC50 for HIV1 harboring reverse transcriptase Y188L mutant to EC50 for wild-type HIV-1 3B; format: functional; method in brief: as §2
[16] = system: Human immunodeficiency virus 1; test: Resistance factor, ratio of EC50 for HIV1 harboring reverse transcriptase F227L/V106A mutant to EC50 for wild-type HIV-1 3B; format: functional; method in brief: as §2
[17] = Selectivity index, ratio of CC50 for human MT4 cells to EC50 for HIV1 harboring reverse transcriptase L100I mutant; format: toxicity; details: read-out: Ratio CC50/EC50; method in brief: as §1
[18] = Selectivity index, ratio of CC50 for human MT4 cells to EC50 for HIV1 harboring reverse transcriptase K103N mutant; format: toxicity; details: read-out: Ratio CC50/EC50; method in brief: as §1
[19] = Selectivity index, ratio of CC50 for human MT4 cells to EC50 for HIV1 harboring reverse transcriptase E138K mutant; format: toxicity; details: read-out: Ratio CC50/EC50; method in brief: as §1
[20] = Selectivity index, ratio of CC50 for human MT4 cells to EC50 for HIV1 harboring reverse transcriptase Y181C mutant; format: toxicity; details: read-out: Ratio CC50/EC50; method in brief: as §1
[21] = Selectivity index, ratio of CC50 for human MT4 cells to EC50 for HIV1 harboring reverse transcriptase Y188L mutant; format: toxicity; details: read-out: Ratio CC50/EC50; method in brief: as §1
[22] = Selectivity index, ratio of CC50 for human MT4 cells to EC50 for HIV1 harboring reverse transcriptase F227L/V106A mutant; format: toxicity; details: read-out: Ratio CC50/EC50; method in brief: as §1

Structure (SMILES)	EC50 [1] [µM]	EC50 [2] [µM]	CC50 (MT4) [µM]	selectivity ratio [3]	selectivity ratio [4]	further results
Cc1cc(C)c(Oc2cc(Nc3ccc(C#N)cc3)ncc2C(=O)NCc2cn(Cc3ccccc3C#N)nn2)c(C)c1	0.039	> 220	> 220	–	–	–
Cc1cccc(Cn2cc(CNC(=O)c3cnc(Nc4ccc(C#N)cc4)cc3Oc3c(C)cc(C)cc3C)nn2)c1	0.106	> 114	114	1070	< 1	–
Cc1cc(C)c(Oc2cc(Nc3ccc(C#N)cc3)ncc2C(=O)NCc2cn(CCCO)nn2)c(C)c1	0.037	5.23	25.2	678	5	EC50 [5]: 1.95 µM; EC50 [6]: 0.41 µM; EC50 [7]: 0.039 µM; EC50 [8]: 0.23 µM; EC50 [9]: 3.17 µM; EC50 [10]: 0.78 µM; Ratio EC50 [11]: 52.7; Ratio EC50 [12]: 11.1; Ratio EC50 [13]: 1.1; Ratio EC50 [14]: 6.2; Ratio EC50 [15]: 85.7; Ratio EC50 [16]: 21.1; selectivity ratio [17]: 13; selectivity ratio [18]: 62; selectivity ratio [19]: 651; selectivity ratio [20]: 109; selectivity ratio [21]: 8; selectivity ratio [22]: 32
Cc1cc(C)c(Oc2cc(Nc3ccc(C#N)cc3)ncc2C(=O)NCc2cn(Cc3cccc(C#N)c3)nn2)c(C)c1	0.025	> 130	≥ 130	–	–	–
Cc1cc(C)c(Oc2cc(Nc3ccc(C#N)cc3)ncc2C(=O)NCc2cn(Cc3ccccc3C)nn2)c(C)c1	0.077	> 164	≥ 164	–	–	–
CCOC(=O)CCn1cc(CNC(=O)c2cnc(Nc3ccc(C#N)cc3)cc2Oc2c(C)cc(C)cc2C)nn1	0.847	> 21.5	21.5	25	< 1	–
Cc1cc(C)c(Oc2cc(Nc3ccc(C#N)cc3)ncc2C(=O)NCc2cn(Cc3cccc(Cl)c3)nn2)c(C)c1	0.104	> 187	187	1800	< 1	–
Cc1ccc(Cn2cc(CNC(=O)c3cnc(Nc4ccc(C#N)cc4)cc3Oc3c(C)cc(C)cc3C)nn2)cc1	0.167	> 165	165	990	< 1	–
Cc1cc(C)c(Oc2cc(Nc3ccc(C#N)cc3)ncc2C(=O)NCc2cn(Cc3ccc([N+](=O)[O-])cc3)nn2)c(C)c1	0.04	> 140	≥ 140	–	–	–
COC(=O)Cn1cc(CNC(=O)c2cnc(Nc3ccc(C#N)cc3)cc2Oc2c(C)cc(C)cc2C)nn1	1.77	> 13.8	13.8	8	< 1	–
Cc1cc(C)c(Oc2cc(Nc3ccc(C#N)cc3)ncc2C(=O)NCc2cn(Cc3ccccc3[N+](=O)[O-])nn2)c(C)c1	0.057	> 212	> 212	–	–	–
Cc1cc(C)c(Oc2cc(Nc3ccc(C#N)cc3)ncc2C(=O)NCc2cn(CCC#N)nn2)c(C)c1	0.02	2.31	40.1	–	–	EC50 [5]: 1.06 µM; EC50 [6]: 0.25 µM; EC50 [7]: 0.015 µM; EC50 [8]: 0.089 µM; EC50 [9]: 2.24 µM; EC50 [10]: 0.33 µM; Ratio EC50 [11]: 53; Ratio EC50 [12]: 12.5; Ratio EC50 [13]: 0.8; Ratio EC50 [14]: 4.5; Ratio EC50 [15]: 112; Ratio EC50 [16]: 16.5; selectivity ratio [17]: 38; selectivity ratio [18]: 158; selectivity ratio [19]: 2630; selectivity ratio [20]: 450; selectivity ratio [21]: 18; selectivity ratio [22]: 121

From ChEMBL document CHEMBL4152200, “Targeting the entrance channel of NNIBP: Discovery of diarylnicotinamide 1,4-disubstituted 1,2,3-triazoles as novel HIV-1 NNRTIs with high potency against wild-type and E138K mutant virus” (Eur J Med Chem, 2018)
